Data from ChEMBL document CHEMBL3875158, “Synthesis and biological evaluation of 4-(2-(dimethylamino)ethoxy)benzohydrazide derivatives as inhibitors of Entamoeba histolyica” (Eur J Med Chem, 2016).

How the values were obtained:
Entamoeba histolytica = test: Antiamoebic activity against Entamoeba histolytica HM-1:IMSS trophozoites incubated for 10 mins under nitrogen gassed condition measured after 72 hrs by eosin staining based micro dilution method; type: functional
Summary of the method: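 Microdilution in 96-well plates with trophozoites in Diamond TYIS-33 medium at 10^5 cells per mL. Compounds dissolved in ethanol (level non-inhibitory to amoebae), stock 1 mg/mL, tested in triplicate. Plate sealed, gassed with nitrogen 10 min, incubated 37 °C for 72 h. Then medium removed, washed with 0.9% NaCl, methanol-fixed and stained with 0.5% aqueous eosin for 15 min, OD read at 490 nm. IC50 from non-linear regression of % inhibition versus control. At least two independent experiments.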

[1] = Cytotoxicity against human A549 cells assessed as reduction in cell viability after 48 hrs by MTT assay; type: toxicity, cell-based
Summary of the method: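 Cells seeded at 8000/well in Ham's F-12 with 10% FBS and grown to 80–90% confluence. Medium then replaced with drug-containing medium with 1% FBS; drug range […], each concentration in triplicate, medium-only negative controls. Stocks made in ethanol, diluted in medium. Incubated at 37 °C, 5% CO2 for 48 h. MTT (5 mg/ml) added for 4 h, formazan dissolved in DMSO, absorbance read at 560 nm with 670 nm reference. Viability relative to controls; IC50 from concentration–viability plot.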

Row | SMILES | IC50 (Entamoeba histolytica) | IC50 at 48 h [1]
1 | COc1cc(/C=N/NC(=O)c2ccc(OCCN(C)C)cc2)ccc1O | 2410 nM | –
2 | COc1ccc(/C=N/NC(=O)c2ccc(OCCN(C)C)cc2)cc1OC | 2690 nM | –
3 | CN(C)CCOc1ccc(C(=O)N/N=C/c2ccc(O)cc2)cc1 | 2210 nM | –
4 | Cc1cc(C)c(/C=N/NC(=O)c2ccc(OCCN(C)C)cc2)c(C)c1 | 1890 nM | 81.7 µM
5 | CC(C)Oc1ccc(/C=N/NC(=O)c2ccc(OCCN(C)C)cc2)cc1 | 7650 nM | –
6 | COc1c(O)ccc(/C=N/NC(=O)c2ccc(OCCN(C)C)cc2)c1Br | 3610 nM | –
7 | CN(C)CCOc1ccc(C(=O)N/N=C/c2ccc3c(c2)OCO3)cc1 | 1060 nM | 548 µM
8 | CN(C)CCOc1ccc(C(=O)N/N=C/c2ccccc2Cl)cc1 | 230 nM | 134 µM
9 | Cc1ccc(/C=N/NC(=O)c2ccc(OCCN(C)C)cc2)cc1 | 1860 nM | 475 µM
10 | CN(C)CCOc1ccc(C(=O)N/N=C/c2cc(Br)c(O)c(Br)c2)cc1 | 1170 nM | 281 µM
11 | CCOc1ccc(/C=N/NC(=O)c2ccc(OCCN(C)C)cc2)cc1 | 3770 nM | –
12 | CN(C)CCOc1ccc(C(=O)N/N=C/c2ccc(O)c(O)c2)cc1 | 6400 nM | –
13 | CN(C)CCOc1ccc(C(=O)N/N=C/c2ccccc2)cc1 | 1430 nM | 268 µM
14 | CCOC(OCC)c1ccc(/C=N/NC(=O)c2ccc(OCCN(C)C)cc2)cc1 | 1140 nM | 172 µM
15 | COc1ccc(/C=N/NC(=O)c2ccc(OCCN(C)C)cc2)cc1 | 1530 nM | 126 µM
16 | CN(C)CCOc1ccc(C(=O)N/N=C/c2ccc(Cl)cc2)cc1 | 790 nM | 69.4 µM
17 | CN(C)CCOc1ccc(C(=O)N/N=C/c2cccc(Cl)c2)cc1 | 1010 nM | 140 µM
18 | COc1cc(/C=N/NC(=O)c2ccc(OCCN(C)C)cc2)ccc1OC(C)=O | 790 nM | 186 µM
19 | COc1cc(/C=N/NC(=O)c2ccc(OCCN(C)C)cc2)ccc1OC(C)C | 4130 nM | –
20 | CCc1ccc(/C=N/NC(=O)c2ccc(OCCN(C)C)cc2)cc1 | 5650 nM | –
21 | CN(C)CCOc1ccc(C(=O)N/N=C/c2ccccc2O)cc1 | 1760 nM | 404 µM
22 | CN(C)CCOc1ccc(C(=O)N/N=C/c2ccc(N(C)C)cc2)cc1 | 1890 nM | 481 µM
23 | CN(C)CCOc1ccc(C(=O)N/N=C/c2cccc([N+](=O)[O-])c2)cc1 | 2800 nM | –
24 | CC(C)c1ccc(/C=N/NC(=O)c2ccc(OCCN(C)C)cc2)cc1 | 3450 nM | –
25 | Cc1ccsc1/C=N/NC(=O)c1ccc(OCCN(C)C)cc1 | 4980 nM | –
26 | CN(C)CCOc1ccc(C(=O)N/N=C/c2ccc(Cl)c(Cl)c2)cc1 | 2810 nM | –
27 | CN(C)CCOc1ccc(C(=O)N/N=C/c2ccc([N+](=O)[O-])cc2)cc1 | 2400 nM | –
28 | CN(C)CCOc1ccc(C(=O)N/N=C/c2ccccn2)cc1 | 2370 nM | –
29 | COc1ccc(OC)c(/C=N/NC(=O)c2ccc(OCCN(C)C)cc2)c1 | 1810 nM | 110 µM
30 | Cc1ncc([N+](=O)[O-])n1CCO [METRONIDAZOLE] | 1890 nM | > 100 µM
